# Test results as given in publication PMC10842602 (Bioorganic & medicinal chemistry, 2023).
# Target: T1, WT human SLACK (Homo sapiens, UniProt Q5JUK3)
# T1 sequence (Q5JUK3 1-1235 isoform Q5JUK3-3): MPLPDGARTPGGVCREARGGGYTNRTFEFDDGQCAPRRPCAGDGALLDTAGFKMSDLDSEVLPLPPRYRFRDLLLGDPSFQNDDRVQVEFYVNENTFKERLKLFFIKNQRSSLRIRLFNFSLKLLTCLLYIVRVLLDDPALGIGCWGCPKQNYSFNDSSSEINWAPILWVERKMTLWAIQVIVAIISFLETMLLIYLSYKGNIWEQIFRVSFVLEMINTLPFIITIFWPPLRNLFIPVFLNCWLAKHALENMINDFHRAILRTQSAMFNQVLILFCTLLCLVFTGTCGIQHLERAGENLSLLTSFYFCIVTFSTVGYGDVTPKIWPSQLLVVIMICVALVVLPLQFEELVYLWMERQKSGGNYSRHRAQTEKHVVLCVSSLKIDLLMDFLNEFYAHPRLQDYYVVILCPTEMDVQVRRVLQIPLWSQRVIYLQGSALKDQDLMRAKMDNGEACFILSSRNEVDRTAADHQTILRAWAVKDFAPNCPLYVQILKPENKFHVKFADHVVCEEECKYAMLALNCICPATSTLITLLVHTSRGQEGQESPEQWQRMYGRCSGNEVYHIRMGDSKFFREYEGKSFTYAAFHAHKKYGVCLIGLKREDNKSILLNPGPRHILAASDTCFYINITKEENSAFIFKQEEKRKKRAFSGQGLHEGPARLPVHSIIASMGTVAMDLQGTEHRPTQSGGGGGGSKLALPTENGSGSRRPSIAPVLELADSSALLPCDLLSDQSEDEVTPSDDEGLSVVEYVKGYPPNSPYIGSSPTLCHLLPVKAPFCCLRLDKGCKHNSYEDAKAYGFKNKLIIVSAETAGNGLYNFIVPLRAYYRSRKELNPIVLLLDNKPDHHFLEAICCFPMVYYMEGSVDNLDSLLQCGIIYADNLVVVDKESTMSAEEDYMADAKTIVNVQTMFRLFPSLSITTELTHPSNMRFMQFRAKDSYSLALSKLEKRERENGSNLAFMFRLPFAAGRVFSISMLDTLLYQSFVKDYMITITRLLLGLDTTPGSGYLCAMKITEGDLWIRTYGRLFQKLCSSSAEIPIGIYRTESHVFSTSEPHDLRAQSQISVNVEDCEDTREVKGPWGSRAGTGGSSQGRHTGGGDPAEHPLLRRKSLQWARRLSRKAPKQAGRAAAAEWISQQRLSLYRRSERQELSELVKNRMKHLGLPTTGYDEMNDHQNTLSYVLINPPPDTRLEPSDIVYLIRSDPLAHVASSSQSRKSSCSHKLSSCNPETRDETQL
# Experiment: Tl+ flux assay in HEK-293 cells stably expressing WT human SLACK
# Type: cell-based
# Details: for IC50 / EC50: CRC; for Mode: Tl+ flux, HEK-293 cells expressing WT SLACK
# Procedure, shortened: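 Stably transfected HEK-293 cells expressing wild-type human SLACK; thallium flux read-out. IC50 or EC50 taken from concentration-response curves, and each compound classed as inhibitor, activator or not active. Efficacy is the response amplitude at 30 μM test compound, as a percentage of the maximum response to a reference SLACK inhibitor (for inhibitors) or loxapine (for activators).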
# [1] = IC50 for compounds of mode Inh (also cells printed Inactive)
structure (smiles),measurement,setting,value
"CCOc1ccccc1S(=O)(=O)N1CC(c2nc(-c3ncccn3)no2)C1 [Compound 68, 5-(1-((2-Ethoxyphenyl)sulfonyl)azetidin-3-yl)-3-(pyrimidin-2-yl)-1,2,4-oxadiazole]",IC50 / EC50,[1],Inactive
same,Mode,,Inactive
CCOc1ccccc1S(=O)(=O)[C@H]1C[C@H](c2nc(-c3ccc(F)cc3)no2)C1 [Compound 73b],IC50 / EC50,[1],>10 µM
CCOc1ccccc1C(=O)N1CC(c2nc(-c3ccsc3)no2)C1 [Compound 33],IC50 / EC50,EC50 for compounds of mode Act,>10 µM
"Cc1ccc(S(=O)(=O)N2CC(c3nc(-c4ccsc4)no3)C2)cc1 [Compound 22, 3-(Thiophen-3-yl)-5-(1-tosylazetidin-3-yl)-1,2,4-oxadiazole]",IC50 / EC50,[1],Inactive
same,Mode,,Inactive
CCOc1ccccc1S(=O)(=O)N1CC(c2nc(-c3ccc(F)cc3)c[nH]2)C1 [Compound 99],IC50 / EC50,EC50 for compounds of mode Act,4.1 µM
"CCOc1ccccc1S(=O)(=O)N1CC(c2nc(-c3ccccc3C)no2)C1 [Compound 50, 5-(1-((2-Ethoxyphenyl)sulfonyl)azetidin-3-yl)-3-(o-tolyl)-1,2,4-oxadiazole]",IC50 / EC50,EC50 for compounds of mode Act,>10 µM
Cc1cn2cccc(S(=O)(=O)N3CC(c4nc(-c5ccc(F)cc5)no4)C3)c2n1 [Compound 126],IC50 / EC50,EC50 for compounds of mode Act,>10 µM
"CCOc1ccccc1S(=O)(=O)N1CC(c2nc(-c3cccc(OC)c3)no2)C1 [Compound 54, 5-(1-((2-Ethoxyphenyl)sulfonyl)azetidin-3-yl)-3-(3-methoxyphenyl)-1,2,4-oxadiazole]",IC50 / EC50,EC50 for compounds of mode Act,>10 µM
CCOc1ccccc1S(=O)(=O)C1CN(c2nc(-c3ccc(F)cc3)no2)C1 [Compound 71],IC50 / EC50,[1],>10 µM
Cc1nnc2c(S(=O)(=O)N3CC(c4nc(-c5ccc(F)cc5)no4)C3)cccn12 [Compound 133],IC50 / EC50,[1],Inactive
same,Mode,,Inactive
"O=S(=O)(c1ccccc1N1CCCCC1)N1CC(c2nc(-c3ccc(F)cc3)no2)C1 [Compound 118, 3-(4-Fluorophenyl)-5-(1-((2-(piperidin-1-yl)phenyl)sulfonyl)azetidin-3-yl)-1,2,4-oxadiazole]",IC50 / EC50,[1],>10 µM
"CCOc1ccccc1S(=O)(=O)N1CC(c2nc(-c3cccc(C(F)(F)F)c3)no2)C1 [Compound 48, 5-(1-((2-Ethoxyphenyl)sulfonyl)azetidin-3-yl)-3-(3-(trifluoromethyl)phenyl)-1,2,4-oxadiazole]",IC50 / EC50,[1],11 µM
"O=S(=O)(c1ccc(Cl)cc1)N1CC(c2nc(-c3ccsc3)no2)C1 [Compound 16, 5-(1-((4-Chlorophenyl)sulfonyl)azetidin-3-yl)-3-(thiophen-3-yl)-1,2,4-oxadiazole]",IC50 / EC50,[1],Inactive
same,Mode,,Inactive
O=S(=O)(c1cccn2ccnc12)N1CC(c2nc(-c3ccc(F)cc3)no2)C1 [Compound 125],IC50 / EC50,EC50 for compounds of mode Act,>10 µM
"Cc1cccc(S(=O)(=O)N2CC(c3nc(-c4ccsc4)no3)C2)c1 [Compound 21, 3-(Thiophen-3-yl)-5-(1-(m-tolylsulfonyl)azetidin-3-yl)-1,2,4-oxadiazole]",IC50 / EC50,EC50 for compounds of mode Act,>10 µM
"CCCCOc1ccccc1S(=O)(=O)N1CC(c2nc(-c3ccsc3)no2)C1 [Compound 28, 5-(1-((2-Butoxyphenyl)sulfonyl)azetidin-3-yl)-3-(thiophen-3-yl)-1,2,4-oxadiazole]",IC50 / EC50,[1],Inactive
same,Mode,,Inactive
CCOc1ccccc1C(C)N1CC(c2nc(-c3ccsc3)no2)C1 (stereo not shown) [Compound 32],IC50 / EC50,EC50 for compounds of mode Act,>10 µM
"CCOc1ccccc1S(=O)(=O)N1CC(c2nc(-c3ccccc3OC)no2)C1 [Compound 53, 5-(1-((2-Ethoxyphenyl)sulfonyl)azetidin-3-yl)-3-(2-methoxyphenyl)-1,2,4-oxadiazole]",IC50 / EC50,EC50 for compounds of mode Act,>10 µM
CCOc1ccccc1S(=O)(=O)N1CC(c2cc(-c3ccc(F)cc3)no2)C1 [Compound 92],IC50 / EC50,[1],Inactive
same,Mode,,Inactive
"O=S(=O)(c1ccccc1OC1COC1)N1CC(c2nc(-c3ccc(F)cc3)no2)C1 [Compound 115, 3-(4-Fluorophenyl)-5-(1-((2-(oxetan-3-yloxy)phenyl)sulfonyl)azetidin-3-yl)-1,2,4-oxadiazole]",IC50 / EC50,EC50 for compounds of mode Act,2.5 µM
CCCc1ccccc1S(=O)(=O)N1CC(c2nc(-c3ccsc3)no2)C1 [Compound 30],IC50 / EC50,[1],>10 µM
"O=S(=O)(c1ccc(C(F)(F)F)cc1)N1CC(c2nc(-c3ccsc3)no2)C1 [Compound 19, 3-(Thiophen-3-yl)-5-(1-((4-(trifluoromethyl)phenyl)sulfonyl)azetidin-3-yl)-1,2,4-oxadiazole]",IC50 / EC50,[1],Inactive
same,Mode,,Inactive
"CCOc1ccccc1S(=O)(=O)N1CC(c2nc(-c3ccccc3Cl)no2)C1 [Compound 44, 3-(2-Chlorophenyl)-5-(1-((2-ethoxyphenyl)sulfonyl)azetidin-3-yl)-1,2,4-oxadiazole]",IC50 / EC50,[1],8.0 µM
"CCOc1ccccc1S(=O)(=O)N1CC(c2nc(-c3ccccc3C(F)(F)F)no2)C1 [Compound 47, 5-(1-((2-Ethoxyphenyl)sulfonyl)azetidin-3-yl)-3-(2-(trifluoromethyl)phenyl)-1,2,4-oxadiazole]",IC50 / EC50,EC50 for compounds of mode Act,1.9 µM
"CCOc1ccccc1S(=O)(=O)N1CC(c2nc(-c3nccs3)no2)C1 [Compound 61, 5-(1-((2-Ethoxyphenyl)sulfonyl)azetidin-3-yl)-3-(thiazol-2-yl)-1,2,4-oxadiazole]",IC50 / EC50,[1],Inactive
same,Mode,,Inactive
"O=S(=O)(c1ccccc1OC1CCCC1)N1CC(c2nc(-c3ccc(F)cc3)no2)C1 [Compound 116, 5-(1-((2-(cyclopentyloxy)phenyl)sulfonyl)azetidin-3-yl)-3-(4-fluorophenyl)-1,2,4-oxadiazole]",IC50 / EC50,[1],5.8 µM
"CCOc1ccccc1S(=O)(=O)N1CC(c2nc(-c3cccc(C)c3)no2)C1 [Compound 51, 5-(1-((2-Ethoxyphenyl)sulfonyl)azetidin-3-yl)-3-(m-tolyl)-1,2,4-oxadiazole]",IC50 / EC50,[1],>10 µM
CCOc1ccccc1CC(=O)N1CC(c2nc(-c3ccsc3)no2)C1 [Compound 34],IC50 / EC50,EC50 for compounds of mode Act,>10 µM
CCNc1ccccc1S(=O)(=O)N1CC(c2nc(-c3ccsc3)no2)C1 [Compound 29],IC50 / EC50,[1],Inactive
same,Mode,,Inactive
CCOc1ccccc1S(=O)(=O)N1CC[C@H](c2nc(-c3ccc(F)cc3)no2)C1 [Compound 75],IC50 / EC50,[1],>10 µM
"CCOc1ccccc1S(=O)(=O)N1CC(c2nc(-c3ccc(F)cn3)no2)C1 [Compound 67, 5-(1-((2-Ethoxyphenyl)sulfonyl)azetidin-3-yl)-3-(5-fluoropyridin-2-yl)-1,2,4-oxadiazole]",IC50 / EC50,[1],Inactive
same,Mode,,Inactive
"O=S(=O)(c1cccc(C(F)(F)F)c1)N1CC(c2nc(-c3ccsc3)no2)C1 [Compound 18, 3-(Thiophen-3-yl)-5-(1-((3-(trifluoromethyl)phenyl)sulfonyl)azetidin-3-yl)-1,2,4-oxadiazole]",IC50 / EC50,EC50 for compounds of mode Act,6.2 µM
"CCOc1ccccc1S(=O)(=O)N1CC(c2nc(-c3cccc(Cl)c3)no2)C1 [Compound 45, 3-(3-Chlorophenyl)-5-(1-((2-ethoxyphenyl)sulfonyl)azetidin-3-yl)-1,2,4-oxadiazole]",IC50 / EC50,[1],Inactive
same,Mode,,Inactive
CCOc1ccccc1S(=O)(=O)N1CC(F)(c2nc(-c3ccc(F)cc3)no2)C1 [Compound 70],IC50 / EC50,[1],9.2 µM
"CCOc1ccccc1S(=O)(=O)N1CC(c2nc(-c3cccnc3)no2)C1 [Compound 65, 5-(1-((2-Ethoxyphenyl)sulfonyl)azetidin-3-yl)-3-(pyridin-3-yl)-1,2,4-oxadiazole]",IC50 / EC50,[1],Inactive
same,Mode,,Inactive
"O=S(=O)(c1ccccc1Cl)N1CC(c2nc(-c3ccsc3)no2)C1 [Compound 14, 5-(1-((2-Chlorophenyl)sulfonyl)azetidin-3-yl)-3-(thiophen-3-yl)-1,2,4-oxadiazole]",IC50 / EC50,EC50 for compounds of mode Act,7.5 µM
O=S(=O)(c1cccn2ncnc12)N1CC(c2nc(-c3ccc(F)cc3)no2)C1 [Compound 129],IC50 / EC50,EC50 for compounds of mode Act,>10 µM
